Experimental data gathered from unrelated publications.

| SMILES | host | sample | route | dose | notes | Tmax [h] |
| --- | --- | --- | --- | --- | --- | --- |
| Cn1cc(-c2ccc(S(=O)(=O)[C@@H]3C[C@@H](C(=O)NC4(C#N)CC4)N(C(=O)C4(C(F)(F)F)CC4)C3)c(C(F)(F)F)c2)cn1 | human | plasma | oral | 100 mg | single dose, fasted, healthy volunteers | 4 |
| CC(C)(O)c1ccccc1-c1ccc2[nH]c(/C=C/c3ccc(C(F)(F)F)cc3)nc2c1 | male human | plasma | oral | 225 mg | single dose, fasted | 2.02 |
| C[C@@]1(c2cc(NC(=O)c3ccc(C#N)cn3)ccc2F)C=CSC(N)=N1 | human | plasma | oral | 3 mg | single dose | 1.25 |
| CS(=O)(=O)CCC#N | human | plasma | oral | 100 mg | multiple doses, once daily | 1 |
| C#C[C@]1(COP(=O)(O)OP(=O)(O)OP(=O)(O)O)O[C@@H](n2cnc3c(N)nc(F)nc32)C[C@@H]1O | human | plasma | oral | 30 mg | single dose | 24 |
| NS(=O)(=O)NCCNc1nonc1C(=NO)Nc1ccc(F)c(Br)c1 | human | plasma | oral | 300 mg | multiple doses, twice daily, steady state, patients | 2 |
| COc1ccc([C@@H]2CN(C(=O)[C@@H](O)CO)C[C@@]2(C)[C@@H](C)O)cc1OC1CN(c2ccc(C)cn2)C1 | human | plasma | oral | 20 mg | single dose, healthy volunteers | 1.5 |
| C=CC(=O)N(C)CCOc1c(N)ncnc1-c1cc(F)cc(NC(=O)c2ccc(C3CC3)cc2F)c1C | human | blood | oral | 400 mg | single dose, healthy volunteers | 1.24 |
| CO[C@@H]1[C@H](OC(=O)N2CC(CCN3CCOCC3)C2)CC[C@]2(CO2)[C@H]1[C@@]1(C)O[C@@H]1CC=C(C)C | human | plasma | subcutaneous | 2.4 mg | single dose, healthy volunteers | 0.25 |
| COc1cc(N2CCC(N3CCN(C)CC3)CC2)ccc1Nc1ncnc(Nc2ccccc2S(=O)(=O)C(C)C)n1 | human | plasma | oral | 125 mg | multiple doses, patients | 2.97 |
| Cc1nc(NC(=O)N2CCC[C@H]2C(N)=O)sc1-c1ccnc(C(C)(C)C(F)(F)F)c1 | human | plasma | oral | 350 mg | patients | 1.77 |
| CC(C)n1cc(C#N)c2cc(-n3cc(C(=O)O)cn3)ccc21 | human | plasma | oral | 600 mg | multiple doses, once daily, steady state | 3.5 |
| c1cnc2ccc(Nc3nc(NC4CC4)c4nc[nH]c4n3)cc2c1 | human | plasma | oral | 50 mg/m² | patients | 5 |
| C[C@@H](Nc1cc(F)cc(F)c1)c1cc(C(=O)N(C)C)cc2c(=O)cc(N3CCOCC3)oc12 | human | plasma | oral | 300 mg | single dose, patients | 1.21 |
| CCc1nc(C(N)=O)c(Nc2ccc(N3CCC(N4CCN(C)CC4)CC3)c(OC)c2)nc1NC1CCOCC1 | human | plasma | oral | 40 mg | multiple doses, patients | 4.01 |
| CCc1nc2c(C)cc(N3CCN(CC(=O)N4CC(O)C4)CC3)cn2c1N(C)c1nc(-c2ccc(F)cc2)c(C#N)s1 | human | plasma | oral | 20 mg | fed, healthy volunteers | 1 |
| CC(C)(Sc1ccncc1-c1ccc(C#N)c2ccccc12)C(=O)O | male human | plasma | oral | 1 mg | multiple doses, once daily | 0.5 |
| O=C(Nc1c(Cl)cncc1Cl)c1ccc(OC(F)F)c(OCC2CC2)c1 | human | plasma | oral | 0.375 mg | single dose | 0.5 |
